Test results: publication PMC4243878 (British Journal of Clinical Pharmacology, 2014)
“And” between values parts separate entries of the source, which are not always exact repeats. Equal values may be shown once. Read-outs that look alike come from different tables or passages of the source. Each block holds one compound with its values, some of them ahead of it.

Columns and labels:
[1] = assay type: in vivo, human; conditions: Cohort 1, boceprevir 800 mg every 8 h + dolutegravir 50 mg once daily (n = 15); geometric mean (%CVb)
Method in brief: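 Cohort 1 took 800 mg oral boceprevir three times daily with 50 mg dolutegravir daily for 10 days, with moderate-fat meals. Plasma was acidified with phosphoric acid, and the stereoisomers were extracted by solid-phase extraction. Analysis was LC-MS/MS with heated nebulizer, positive ion mode, calibrated 0.0052–5.2 and 0.0048–4.8 μg ml−1. Parameters came from noncompartmental steady-state analysis, reported as geometric means (%CVb) and median Tmax, and were compared with label values without statistics.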

[2] = cited from earlier work
[3] = assay type: in vivo, human; conditions: for Cmin / AUC / Cmax / concentration at 24 h / half-life: geometric mean (95% CI); for AUC / Cmax / concentration at 24 h / half-life: both, human, plasma, oral; for AUC: AUC0–τ; for concentration at 24 h: Cτ
Method in brief: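 Healthy adults took 50 mg oral dolutegravir once daily with a morning moderate-fat meal, alone for 5 days. They then continued for 10 days with boceprevir 800 mg or telaprevir 750 mg three times daily, with no washout. Plasma was assayed by validated LC-MS/MS. Noncompartmental parameters used actual sampling times, with Cτ taken at 24 h postdose. Log-transformed AUC0–τ, Cmax and Cτ were analysed by mixed-model ANOVA (subject random, treatment fixed). Results were given as GLS mean ratios with 95% CI versus dolutegravir alone.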

[4] = Safety: adverse events in healthy adult subjects; assay type: in vivo, human; conditions: dolutegravir n = 32, combinations n = 16 each
Method in brief: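 Healthy adults aged 18–65 were randomised into two cohorts of 16. Period 1: 50 mg dolutegravir once daily for 5 days. Period 2, with no washout: Cohort 1 added boceprevir 800 mg three times daily, Cohort 2 added telaprevir 750 mg three times daily, both for 10 days. Doses were given with moderate-fat meals (30% fat, 600 calories). Adverse events were recorded and graded for intensity and drug relatedness.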

[5] = previous dolutegravir clinical studies; cited from earlier work
[6] = assay type: in vivo, human; conditions: Cohort 2, telaprevir 750 mg every 8 h + dolutegravir 50 mg once daily (n = 15)
Method in brief: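 Cohort 2 took 750 mg oral telaprevir three times daily with 50 mg dolutegravir daily for 10 days, with moderate-fat meals. Plasma was acidified with phosphoric acid, and (S)-telaprevir was extracted by supported liquid extraction. Analysis was LC-MS/MS with TurboIonSpray, positive ion mode, calibrated 0.1–20 μg ml−1. Steady-state parameters came from noncompartmental analysis and were compared with label data without formal statistics.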

[7] = cited from earlier work; remark: listed apart in the source
[8] = Boceprevir alone, historical, ref Boceprevir package insert, 2013
[9] = Cohort 1, dolutegravir 50 mg once daily + boceprevir 800 mg every 8 h, Period 2 (n = 13)
[10] = Cohort 1, dolutegravir + boceprevir vs. dolutegravir
[11] = Cohort 2, dolutegravir 50 mg once daily + telaprevir 750 mg every 8 h, Period 2 (n = 15)
[12] = Cohort 2, dolutegravir + telaprevir vs. dolutegravir
[13] = 50 mg, Cohort 1, dolutegravir 50 mg once daily alone, Period 1 (n = 16)
[14] = 50 mg, Cohort 2, dolutegravir 50 mg once daily alone, Period 1 (n = 16)
[15] = coadministration with telaprevir vs dolutegravir alone
[16] = Telaprevir alone, historical, ref Telaprevir package insert, 2013

Cmin [1]: 0.07 (23) μg ml^−1
Cτ [1]: 0.08 (35) μg ml^−1
SMILES: CC(C)(C)NC(=O)N[C@H](C(=O)N1C[C@H]2[C@@H]([C@H]1C(=O)NC(CC1CCC1)C(=O)C(N)=O)C2(C)C)C(C)(C)C (stereo partly shown) [Boceprevir, boceprevir]
AUC0–τ [2, 8]: 5.408 µg·h/mL
Cmax [2, 8]: 1.723 µg/mL
Cmin [2, 8]: 0.08 µg/mL
half-life [2]: 3 to 4 h

Cmin [3, 9]: 1.36 (1.10, 1.68) μg ml^−1
Cmin ([3]; Cohort 1, dolutegravir 50 mg once daily alone, Period 1 (n = 16)): 1.00 (0.79, 1.25) μg ml^−1
AUC0–τ GLS mean ratio (95% CI) [3, 10]: 1.07 (0.924, 1.234)
Cmax GLS mean ratio (95% CI) [3, 10]: 1.05 (0.941, 1.176)
Cmin GLS mean ratio (95% CI) [3, 10]: 1.36 (1.106, 1.684)
Cτ GLS mean ratio (95% CI) [3, 10]: 1.08 (0.878, 1.329)
t1/2 GLS mean ratio (95% CI) [3, 10]: 1.05 (0.940, 1.166)
Cmin [3, 11]: 2.03 (1.73, 2.38) μg ml^−1
Cmin ([3]; Cohort 2, dolutegravir 50 mg once daily alone, Period 1 (n = 16)): 1.18 (0.96, 1.46) μg ml^−1
AUC0–τ GLS mean ratio (95% CI) [3, 12]: 1.25 (1.183, 1.327)
Cmax GLS mean ratio (95% CI) [3, 12]: 1.19 (1.096, 1.282)
Cmin GLS mean ratio (95% CI) [3, 12]: 1.76 (1.570, 1.963)
Cτ GLS mean ratio (95% CI) [3, 12]: 1.37 (1.274, 1.468)
t1/2 GLS mean ratio (95% CI) [3, 12]: 1.18 (1.061, 1.305)
AUC [3, 13]: 61500 ng·h/mL
AUC [3, 14]: 68900 ng·h/mL
Cmax [3, 13]: 4620 ng/mL
Cmax [3, 14]: 4990 ng/mL
concentration at 24 h [3, 13]: 1310 ng/mL
concentration at 24 h [3, 14]: 1590 ng/mL
half-life ([3]; 50 mg, t1/2, Cohort 1, dolutegravir 50 mg once daily alone, Period 1 (n = 16)): 792 min
half-life ([3]; 50 mg, t1/2, Cohort 2, dolutegravir 50 mg once daily alone, Period 1 (n = 16)): 870 min
AUC [3, 9]: 65300 ng·h/mL
AUC [3, 11]: 84200 ng·h/mL
Cmax [3, 9]: 4820 ng/mL
Cmax [3, 11]: 5810 ng/mL
concentration at 24 h [3, 9]: 1400 ng/mL
concentration at 24 h [3, 11]: 2090 ng/mL
half-life ([3]; t1/2, Cohort 1, dolutegravir 50 mg once daily + boceprevir 800 mg every 8 h, Period 2 (n = 13)): 828 min
half-life ([3]; t1/2, Cohort 2, dolutegravir 50 mg once daily + telaprevir 750 mg every 8 h, Period 2 (n = 14)): 1000 min
change (increase) in dolutegravir Cτ ([3]; coadministration with boceprevir vs dolutegravir alone): 8% and < 10%
increase in dolutegravir AUC0–τ [3, 15]: 25%
increase in dolutegravir Cmax [3, 15]: 19%
increase in dolutegravir Cτ [3, 15]: 37%
change in dolutegravir exposure ([3]; with boceprevir): 7%
change in dolutegravir exposure ([3]; with telaprevir): 25%
SMILES: C[C@@H]1CCO[C@H]2Cn3cc(C(=O)NCc4ccc(F)cc4F)c(=O)c(O)c3C(=O)N12 [Dolutegravir]
All adverse events: Abdominal pain [4]: 0 n (%)
All adverse events: Anal haemorrhage [4]: 0 n (%)
All adverse events: Anorectal discomfort [4]: 0 n (%)
All adverse events: Any adverse event [4]: 4 (13) n (%)
All adverse events: Dysgeusia [4]: 0 n (%)
All adverse events: Haemorrhoids [4]: 0 n (%)
All adverse events: Headache [4]: 2 (6) n (%)
All adverse events: Maculopapular rash [4]: 1 (3) n (%)
Drug-related adverse events: Abdominal pain [4]: 0 n (%)
Drug-related adverse events: Any adverse event [4]: 2 (6) n (%)
Drug-related adverse events: Dysgeusia [4]: 0 n (%)
Drug-related adverse events: Headache [4]: 1 (3) n (%)
Drug-related adverse events: Maculopapular rash [4]: 1 (3) n (%)
Subjects withdrawn because of AEs [4]: 0 n (%)
Elevated alanine aminotransferase, frequency [5]: <1–2 % of subjects

Cmin ([6]; geometric mean (%CVb)): 1.72 (25) μg ml^−1
Cτ ([6]; geometric mean (%CVb)): 1.75 (26) μg ml^−1
Tmax ([6]; median (range)): 3.00 (2.0, 4.0) h
SMILES: CCC[C@H](NC(=O)[C@@H]1[C@H]2CCC[C@H]2CN1C(=O)[C@@H](NC(=O)[C@@H](NC(=O)c1cnccn1)C1CCCCC1)C(C)(C)C)C(=O)C(=O)NC1CC1 [Telaprevir, telaprevir]
AUC0–τ [7, 16]: 22.3 µg·h/mL
Cmax [7, 16]: 3.51 µg/mL
Cmin [7, 16]: 2.03 µg/mL
half-life [7]: 9 to 10 h
